Laboratory results as given in ChEMBL document CHEMBL5154854, “Identification of a Vitamin-D Receptor Antagonist, MeTC7, which Inhibits the Growth of Xenograft and Transgenic Tumors In Vivo” (J Med Chem, 2022).

Target: T1, Vitamin D3 receptor (Homo sapiens) (UniProt P11473)
T1 sequence (whole entry): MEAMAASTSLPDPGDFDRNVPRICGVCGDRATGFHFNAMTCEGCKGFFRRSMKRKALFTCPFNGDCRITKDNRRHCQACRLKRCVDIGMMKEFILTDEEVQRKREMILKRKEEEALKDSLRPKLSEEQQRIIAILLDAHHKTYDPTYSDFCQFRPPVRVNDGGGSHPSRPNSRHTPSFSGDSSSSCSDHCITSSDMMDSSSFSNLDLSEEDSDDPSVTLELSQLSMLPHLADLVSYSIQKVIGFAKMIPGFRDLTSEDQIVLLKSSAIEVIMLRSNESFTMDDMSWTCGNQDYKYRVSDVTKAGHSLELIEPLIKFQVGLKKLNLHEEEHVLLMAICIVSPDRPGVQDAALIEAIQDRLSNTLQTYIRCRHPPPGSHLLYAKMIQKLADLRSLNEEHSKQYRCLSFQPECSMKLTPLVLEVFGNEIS
Test: Antagonist activity at VDR LBD (unknown origin) using Alexa Fluor 647-labeled SRC2-3 as substrate incubated for 2 hrs in presence of calcitriol by fluorescence polarization assay
Method in brief: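 VDR-LBD (0.1 μM) with Alexa Fluor 647-labelled SRC2-3 (17.5 nM) and 10 nM 1,25(OH)2D3 in 25 mM PIPES, 50 mM NaCl, 0.01% NP-40, pH 6.75. Compounds were serially diluted 1:2 from 10 mM DMSO stocks and incubated 2 h. Polarization was read at 635/685 nm. Three independent experiments in quadruplicate; IC50 by variable-slope nonlinear regression.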

For CC(C)CCC[C@@H](C)[C@H]1CC[C@H]2C3=CC=C4C[C@@H](O)CC[C@]4(C)[C@H]3CC[C@]12C, which Activity is on record?
Its Activity is > 100 µM.
